From ChEMBL document CHEMBL2331228, “Synthesis and insight into the structure-activity relationships of chalcones as antimalarial agents” (J Med Chem, 2013)
≈ marks a conversion by molar mass, not a printed value. Values belong to the compound of their own block, whether it stands above or below them. Calls of active or inactive are those of the source. The rule behind the calls is not given here.

Legend:
Plasmodium falciparum [1] = experiment: Activation of Plasmodium falciparum recombinant Falcipain-3 using Z-LR-AMC as substrate at high concentration after 30 mins by microplate reader analysis
[2] = Inhibition of Plasmodium falciparum recombinant Falcipain-2 using Z-LR-AMC as substrate after 30 mins by microplate reader analysis
Plasmodium falciparum [3] = experiment: Inhibition of Plasmodium falciparum recombinant Falcipain-3 using Z-LR-AMC as substrate at low concentration after 30 mins by microplate reader analysis
Plasmodium yoelii [4] = experiment: Antimalarial activity against chloroquine-resistant Plasmodium yoelii N-67 infected in Swiss mouse assessed as mean survival time of host at 50 mg/kg/day, ip administered for 3 days (reference value: 9.20 +/- 0.44 days); format: functional; settings: route intraperitoneal
Plasmodium yoelii [5] = experiment: Antimalarial activity against chloroquine-resistant Plasmodium yoelii N-67 infected in Swiss mouse assessed as reduction in parasitemia at 50 mg/kg/day, ip administered for 3 days measured on day 4 relative to control; format: functional; set-up: scale not given: the % may be the effect or the level left; settings: route intraperitoneal
[6] = Selectivity index, ratio of CC50 for african green monkey Vero C1008 cells to IC50 for Plasmodium falciparum 3D7; format: functional
Method in brief: (§1)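 SI = CC50 (Vero, 72 h MTT) / IC50. IC50 comes from a 72 h SYBR Green I fluorescence assay: seven 2-fold dilutions in duplicate, 2% cell suspension at 0.8% parasitemia, and Logit regression of the dose-response.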

[7] = Cytotoxicity against african green monkey Vero C1008 cells after 72 hrs by MTT assay; format: cell-based; settings: chlorocebus sabaeus
Method in brief: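 Vero (C1008) cells were incubated with dilutions of compound for 72 h and read by MTT. CC50 was obtained by nonlinear regression.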

Plasmodium falciparum [8] = experiment: Antimalarial activity against chloroquine-resistant Plasmodium falciparum K1 after 72 hrs by SYBR Green I-based fluorescence assay; format: functional, organism-based; settings: K1, 72 h
Method in brief: (§2)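 Parasites cultured in RPMI with 10% FBS, gentamycin and Fungizone (pH 7.2) at 37 °C in CO2. Compounds from DMSO stock (5 mg/mL). Seven 2-fold serial dilutions, duplicate wells. Cells added at 2% hematocrit, 0.8% parasitemia; uninfected-cell wells kept as background. After 72 h, lysis buffer with SYBR Green I, 1 h at 37 °C, fluorescence read. IC50 by logit regression of dose-response.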

Plasmodium falciparum [9] = experiment: Antimalarial activity against schizont stage of chloroquine-sensitive Plasmodium falciparum 3D7 after 72 hrs by SYBR Green I-based fluorescence assay; format: functional, organism-based; settings: 3D7, 72 h; method in brief: as §2
Plasmodium falciparum [10] = experiment: Antimalarial activity against schizont stage of chloroquine-sensitive Plasmodium falciparum 3D7 after more than 40 hrs by Giemsa staining-based light microscopic analysis; format: functional; settings: 3D7, 40 h
Method in brief: (§3)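 Ring stages (5% D-sorbitol synchronized) of 3D7 were grown in RPMI with 10% FBS, gentamycin and Fungizone at 37 °C under CO2. They were exposed in duplicate to compound (DMSO stock, 5 mg/mL) at 2, 10 and 50 μg/mL, with 3% cell suspension and 1% parasitized cells, for >40 h. Giemsa-stained thin smears were counted for schizonts. MIC is the lowest concentration giving 100% inhibition of schizont maturation.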

Plasmodium falciparum [11] = experiment: Antimalarial activity against schizont stage of chloroquine-sensitive Plasmodium falciparum 3D7 assessed as reduction in parasitemia at 50 ug/ml after more than 40 hrs by Giemsa staining-based light microscopy; format: functional; set-up: scale not given: the % may be the effect or the level left; method in brief: as §3
[12] = Selectivity index, ratio of CC50 for african green monkey Vero C1008 cells to IC50 for Plasmodium falciparum K1; format: functional; method in brief: as §1
Plasmodium falciparum [13] = experiment: Resistance ratio of IC5O for Plasmodium falciparum K1 to IC50 for Plasmodium falciparum 3D7; format: functional
Method in brief: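 Ratio of K1 IC50 to 3D7 IC50. Both come from the 72 h SYBR Green I fluorescence assay: seven 2-fold dilutions in duplicate, 0.8% parasitemia, IC50 by logit regression.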

Plasmodium falciparum [14] = experiment: Antimalarial activity against schizont stage of chloroquine-sensitive Plasmodium falciparum 3D7 assessed as reduction in parasitemia at 2 to 10 ug/ml after more than 40 hrs by Giemsa staining-based light microscopy; format: functional; set-up: scale not given: the % may be the effect or the level left; method in brief: as §3
Plasmodium yoelii [15] = experiment: Antimalarial activity against chloroquine-resistant Plasmodium yoelii N-67 infected in Swiss mouse assessed as mean survival time at 20 mg/kg/day, po administered for 3 days (reference value: 9.20 +/- 0.44 days); format: functional
Plasmodium yoelii [16] = experiment: Antimalarial activity against chloroquine-resistant Plasmodium yoelii N-67 infected in Swiss mouse assessed as reduction in parasitemia at 20 mg/kg/day, po administered for 3 days measured on day 4 relative to control; format: functional; set-up: scale not given: the % may be the effect or the level left

Compound: CC(C)=CCCC1(C)C=Cc2ccc(O)c(C(=O)/C=C/c3cc(C=O)ccc3O)c2O1 (centres undefined)
Activity (Plasmodium falciparum [1]): Active
IC50 [2]: 4600 nM
inhibition (Plasmodium falciparum [3]): inactive
MST (Plasmodium yoelii [4]): 18.4 days
Activity (Plasmodium yoelii [5]): 87%
Ratio CC50/IC50 [6]: 1173
CC50 at 72 h [7]: 103000 nM
IC50 (Plasmodium falciparum [8]): > 1200 nM
IC50 (Plasmodium falciparum [9]): 87.5 nM
MIC (Plasmodium falciparum [10]): 0.31 µM (≈ 0.13 µg/mL)

MIC (Plasmodium falciparum [10]): > 113 µM
Compound: CC(C)=CCCC1(C)C=Cc2c(ccc(C(=O)/C=C/c3ccc(Cl)cc3Cl)c2O)O1 (centres undefined)
Activity (Plasmodium falciparum [11]): <100%

Compound: CC(C)=CCCC1(C)C=Cc2ccc(O)c(C(=O)/C=C/c3ccc(O)c(C=O)c3)c2O1 (centres undefined)
MST (Plasmodium yoelii [4]): 16.75 days
Activity (Plasmodium yoelii [5]): 88%
Ratio CC50/IC50 [6]: 334
Ratio CC50/IC50 [12]: 376
CC50 at 72 h [7]: 31700 nM
Ratio IC50 (Plasmodium falciparum [13]): 0.9
IC50 (Plasmodium falciparum [8]): 84.2 nM
IC50 (Plasmodium falciparum [9]): 94.7 nM
MIC (Plasmodium falciparum [10]): 0.39 µM (≈ 0.163 µg/mL)

MIC (Plasmodium falciparum [10]): > 19.3 µM
Compound: CC(C)CCC[C@H](C)CCC[C@H](C)CCCC1(C)CCc2cc(C(=O)/C=C/c3ccccn3)c(O)cc2O1 (some centres undefined)
Activity (Plasmodium falciparum [14]): <100%

Compound: CCN(CC)CCCC(C)Nc1ccnc2cc(Cl)ccc12 (centres undefined) [CHLOROQUINE]
MST (Plasmodium yoelii [15]): >28 days
Activity (Plasmodium yoelii [16]): 99%

MIC (Plasmodium falciparum [10]): > 148 µM
Compound: COc1ccc(CCC(=O)c2ccc3c(c2O)C=CC(C)(C)O3)cc1
Activity (Plasmodium falciparum [11]): <100%

MIC (Plasmodium falciparum [10]): > 19.3 µM
Compound: CC(C)CCC[C@H](C)CCC[C@H](C)CCCC1(C)CCc2cc(C(=O)/C=C/c3cccnc3)c(O)cc2O1 (some centres undefined)
Activity (Plasmodium falciparum [14]): <100%

MIC (Plasmodium falciparum [10]): > 136 µM
Compound: CCOc1cc(/C=C/C(=O)c2ccc3c(c2O)C=CC(C)(C)O3)ccc1F
Activity (Plasmodium falciparum [11]): <100%

MIC (Plasmodium falciparum [10]): > 91.2 µM
Compound: COc1ccc(C(=O)c2cc3cc(/C=C/C(=O)c4ccc5c(c4O)C=CC(C)(CCC=C(C)C)O5)ccc3o2)cc1 (centres undefined)
Activity (Plasmodium falciparum [11]): <100%

MIC (Plasmodium falciparum [10]): > 32.4 µM
Compound: CC1(C)CCc2cc(C(=O)/C=C/c3ccccn3)c(O)cc2O1
Activity (Plasmodium falciparum [14]): <100%

MIC (Plasmodium falciparum [10]): > 149 µM
Compound: COc1ccccc1/C=C/C(=O)c1ccc2c(c1O)C=CC(C)(C)O2
Activity (Plasmodium falciparum [11]): <100%

MIC (Plasmodium falciparum [10]): > 146 µM
Compound: CC1(C)C=Cc2c(ccc(C(=O)/C=C/c3ccc(F)cc3F)c2O)O1
Activity (Plasmodium falciparum [11]): <100%
